These results are taken from ChEMBL document CHEMBL1127326, “Antitumor agents. 148. Synthesis and biological evaluation of novel 4 beta-amino derivatives of etoposide with better pharmacological profiles” (1994).

Values joined by “and” are separate entries in the source; they are usually repeats but may differ in a detail not shown here. Identical values can stand only once.

Assay [1] relates to Tumor Cell line. The experiment in a line: Drug molar concentration required to inhibit 50% of human tumor cell growth. It is filed as functional. The method, boiled down: (§1)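 NCI panel of 54 human tumor lines from eight cancer types, mostly seeded at 20 000 cells/well. Cells were preincubated 24 h without drug, then exposed to five 10-fold dilutions for 48 h, fixed and stained with sulforhodamine B, and read spectrophotometrically. Versus control, GI50 (50% growth inhibition), TGI (0% growth) and LC50 (−50% growth) were calculated; mean graph midpoints average all lines.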

For assay [2], the system named is Tumor Cell line. Description: Drug concentration required to inhibit total cell growth. It is filed as functional, Homo sapiens. Particulars: read-out: Log TGI (converted). The gist of the method:
as §1

In a further assay the test system is Nucleic Acid. Description: Percentage inhibition of cellular protein-DNA complex formation. The class given is functional. The following applies: Homo sapiens.
In assay [3] the test system is KB. The experiment in a line: Cytotoxicity against KB cells after a 3 day incubation. It is filed as functional, Homo sapiens. The following applies: read-out: ID50 (the source's name). The method, boiled down:
(§2)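 KB cells (parental ATCC line and resistant variants) exposed to drug at five concentrations […] for 3 days. ID50 is the concentration giving 50% reduction in cell number, derived from the degree of inhibition at the five concentrations.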

Assay [4] has as its system Tumor Cell line. The experiment in a line: Drug concentration required to cause 50% cell death. The class given is functional, Homo sapiens. Particulars: Homo sapiens, Tumor Cell line. The method, boiled down: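 NCI in vitro panel of 54 human tumor cell lines from eight cancer types, mostly seeded at 20 000 cells/well and preincubated 24 h without drug. Five 10-fold dilutions were then added for a further 48 h. Cells were fixed in situ and stained with sulforhodamine B, and bound dye was read spectrophotometrically. LC50 (−50% growth versus control) was taken from five-point dose-response curves and reported as the log10 mean-graph midpoint across lines.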

The target in assay [5] is T1, DNA topoisomerase II (Homo sapiens) (UniProt P11388+Q02880). The experiment in a line: 50% inhibition of human DNA topoisomerase II. The class given is protein assay.
In assay [6] the test system is KB. The experiment in a line: 50% reduction in the number of KB ATCC cells. The class given is functional. The following applies: Homo sapiens, read-out: ID50 (the source's name). The method, boiled down:
as §2

In assay [7] the test system is KB. Description: 50% reduction in the number of KB 7D (topoisomerase II, aMDR) resistant variant. Particulars: Homo sapiens, KB; read-out: ID50 (the source's name). The class given is functional, Homo sapiens. The gist of the method:
as §2

For assay [8], the system named is KB. Description: 50% reduction in the number of KB V20C resistant variant. It is filed as functional, Homo sapiens. Particulars: Homo sapiens, KB; read-out: ID50 (the source's name). The method, boiled down:
as §2

Assay [9] addresses T1, DNA topoisomerase II (Homo sapiens). The experiment in a line: inhibition of human DNA topoisomerase II. It is filed as protein assay.
Assay [10] concerns Tumor Cell line. The experiment in a line: Inhibition of human tumor cell growth. The class given is functional. The method, boiled down: as §1
In assay [11] the target is T1, DNA topoisomerase II (Homo sapiens). Description: 50% inhibition of human DNA topoisomerase II was measured. The class given is protein assay.

By GI50 is commonly meant the concentration giving 50% growth inhibition. Lower therefore signals more potent growth inhibition. One may read the TGI as the concentration at which net growth stops. The term LC50 denotes the concentration that kills 50% of the test population.

In the assay with Tumor Cell line [1], `COc1cc([C@@H]2c3cc4c(cc3[C@@H](Nc3ccc(C(=O)O)cc3)[C@H]3COC(=O)[C@H]23)OCO4)cc(OC)c1O` [listing 1 of 3 here] showed a 50% growth inhibitory concentration (GI50) of 12900 nM. For the same compound, the TGI in the assay with Tumor Cell line [2] is 52500 nM.
In turn, `CCOC(=O)CC[C@H](NC(=O)c1ccc(N[C@@H]2c3cc4c(cc3[C@@H](c3cc(OC)c(O)c(OC)c3)[C@H]3C(=O)OC[C@@H]32)OCO4)cc1)C(=O)OCC` yielded a Complex formation in the assay on Nucleic Acid of 83%. For the same compound, in the assay on KB [3] (Homo sapiens, KB, 72 h), the IC50 is under 400 nM. In the assay on Tumor Cell line [1] (Homo sapiens, Tumor Cell line), this compound had a GI50 of 50.1 nM. The LC50 in the assay with Tumor Cell line [4] was 2880 nM. Besides, the TGI in the assay on Tumor Cell line [2] (Homo sapiens, Tumor Cell line) was 339 nM. In assay [5], this compound came in with an ID50 of 100000 nM.
For `CCOC(=O)N1CCC(N[C@@H]2c3cc4c(cc3[C@@H](c3cc(OC)c(O)c(OC)c3)[C@H]3C(=O)OC[C@@H]32)OCO4)CC1` [listing 1 of 3 here], in [5], the ID50 amounted to 25000 nM.
As to `CCOC(=O)N1CCC(N[C@@H]2c3cc4c(cc3[C@@H](c3cc(OC)c(O)c(OC)c3)[C@H]3C(=O)OC[C@@H]32)OCO4)CC1` [listing 2 of 3 here], the IC50 with KB [3] was 1130 nM. Further, the 50% growth inhibitory concentration (GI50) with Tumor Cell line [1] is 1780 nM. The total growth inhibition concentration (TGI) with Tumor Cell line [2] was 8130 nM.
In assay [5], `COc1cc([C@@H]2c3cc4c(cc3[C@@H](NCCN3CCOCC3)[C@H]3COC(=O)[C@H]23)OCO4)cc(OC)c1O` [listing 1 of 3 here] yielded an ID50 of 50000 nM.
Regarding `COc1cc([C@@H]2c3cc4c(cc3[C@@H](Nc3ccc(C(=O)O)cc3)[C@H]3COC(=O)[C@H]23)OCO4)cc(OC)c1O` [listing 2 of 3 here], in the assay with KB [3] (Homo sapiens, KB, 72 h), the IC50 is over 4000 nM. This compound also gave a GI50 in the assay on Tumor Cell line [1] (Homo sapiens, Tumor Cell line) of 8510 nM. Further, the TGI in the assay with Tumor Cell line [2] is 15800 nM.
With `COc1cc([C@@H]2c3cc4c(cc3[C@@H](NCCN3CCCCC3)[C@H]3COC(=O)[C@H]23)OCO4)cc(OC)c1O` [listing 1 of 2 here], in the assay with KB [3] (Homo sapiens, KB, 72 h), the IC50 turned out to be 1600 nM. The compound further showed a GI50 in the assay on Tumor Cell line [1] (Homo sapiens, Tumor Cell line) of 427 nM. This compound also had a median lethal concentration (LC50) in the assay on Tumor Cell line [4] of 36300 nM. Further, the TGI in the assay on Tumor Cell line [2] (Homo sapiens, Tumor Cell line) was 3720 nM.
Consider `COc1cc([C@@H]2c3cc4c(cc3[C@@H](NCCCN(C)C)[C@H]3COC(=O)[C@H]23)OCO4)cc(OC)c1O` [listing 1 of 2 here], for which the Complex formation in the assay on Nucleic Acid is 179% and 186%. In [5], this compound had an ID50 of 25000 nM.
With `COc1cc([C@@H]2c3cc4c(cc3[C@@H](NCCN(C)C)[C@H]3COC(=O)[C@H]23)OCO4)cc(OC)c1O` [listing 1 of 3 here], the IC50 in the assay with KB [6] was determined as 400 nM; in the assay with KB [3] (Homo sapiens, KB, 72 h), 400 nM; in the assay on KB [7] it was 680 nM; in the assay on KB [8], 440 nM. In the assay on Tumor Cell line [1] (Homo sapiens, Tumor Cell line), growth was halved (GI50) at 155 nM. In the assay on Tumor Cell line [4], this compound gave an LC50 of 15100 nM. Moreover, in the assay on Tumor Cell line [2] (Homo sapiens, Tumor Cell line), the concentration for total growth inhibition (TGI) was 1480 nM.
Regarding `COc1cc([C@@H]2c3cc4c(cc3[C@@H](NCCN3CCCCC3)[C@H]3COC(=O)[C@H]23)OCO4)cc(OC)c1O` [listing 2 of 2 here], the Complex formation with Nucleic Acid was 183% and 190%. Also, the ID50 in [9] is 50000 nM and 25000 nM.
For the compound `COc1cc([C@@H]2c3cc4c(cc3[C@@H](NCCN(C)C)[C@H]3COC(=O)[C@H]23)OCO4)cc(OC)c1O` [listing 2 of 3 here], the Complex formation in the assay with Nucleic Acid was 203% and 183%. In addition, in assay [5], the ID50 turned out to be 25000 nM.
As for `COc1cc([C@@H]2c3cc4c(cc3[C@@H](O[C@@H]3O[C@@H]5CO[C@@H](C)O[C@H]5[C@H](O)[C@H]3O)[C@H]3COC(=O)[C@H]23)OCO4)cc(OC)c1O` [ETOPOSIDE], the Complex formation with Nucleic Acid came out at 100%. In addition, the IC50 with KB [6] is 320 nM; in the assay on KB [3] (Homo sapiens, KB, 72 h) it was 200 nM; in the assay with KB [7], 18000 nM; with KB [8], 2300 nM. The GI50 in the assay with Tumor Cell line [10] was 83200 nM.
Take `COc1cc([C@@H]2c3cc4c(cc3[C@@H](NCCN(C)C)[C@H]3COC(=O)[C@H]23)OCO4)cc(OC)c1O` [listing 3 of 3 here]: halving of growth in the assay on Tumor Cell line [1] (Homo sapiens, Tumor Cell line) (GI50) required 263 nM. In the assay with Tumor Cell line [4], this compound gave a median lethal concentration (LC50) of 21900 nM. For the same compound, in the assay on Tumor Cell line [2] (Homo sapiens, Tumor Cell line), the TGI is 2510 nM.
On to `CCOC(=O)N1CCC(N[C@@H]2c3cc4c(cc3[C@@H](c3cc(OC)c(O)c(OC)c3)[C@H]3C(=O)OC[C@@H]32)OCO4)CC1` [listing 3 of 3 here], for which the IC50 in the assay with KB [3] (Homo sapiens, KB, 72 h) came out at 740 nM. Further, the concentration for 50% growth inhibition (GI50) with Tumor Cell line [1] (Homo sapiens, Tumor Cell line) is 1350 nM. The TGI in the assay on Tumor Cell line [2] (Homo sapiens, Tumor Cell line) is 7760 nM.
For `COc1cc([C@@H]2c3cc4c(cc3[C@@H](NCCCN(C)C)[C@H]3COC(=O)[C@H]23)OCO4)cc(OC)c1O` [listing 2 of 2 here], the IC50 in the assay on KB [3] is 1150 nM. In the assay on Tumor Cell line [1] (Homo sapiens, Tumor Cell line), this compound showed a 50% growth inhibitory concentration (GI50) of 550 nM. Also, the LC50 in the assay with Tumor Cell line [4] is 13500 nM. Besides, the TGI in the assay on Tumor Cell line [2] (Homo sapiens, Tumor Cell line) was 2820 nM.
For the compound `COc1cc([C@@H]2c3cc4c(cc3[C@@H](NC3CCN(Cc5ccccc5)CC3)[C@H]3COC(=O)[C@H]23)OCO4)cc(OC)c1O`, the ID50 in [5] is 100000 nM; in assay [11], 50000 nM.
With `COc1cc([C@@H]2c3cc4c(cc3[C@@H](NCCN3CCOCC3)[C@H]3COC(=O)[C@H]23)OCO4)cc(OC)c1O` [listing 2 of 3 here], in the assay with KB [3], the IC50 was determined as 2000 nM. The same compound showed a GI50 in the assay on Tumor Cell line [1] of 1820 nM. Besides, the TGI in the assay with Tumor Cell line [2] was 11500 nM.
`COc1cc([C@@H]2c3cc4c(cc3[C@@H](NCCN3CCOCC3)[C@H]3COC(=O)[C@H]23)OCO4)cc(OC)c1O` [listing 3 of 3 here]: the IC50 in the assay with KB [3] (Homo sapiens, KB, 72 h) stood at 4000 nM. This compound had a 50% growth inhibitory concentration (GI50) in the assay with Tumor Cell line [1] (Homo sapiens, Tumor Cell line) of 2450 nM. The TGI in the assay on Tumor Cell line [2] (Homo sapiens, Tumor Cell line) was 10000 nM.
For the compound `COc1cc([C@@H]2c3cc4c(cc3[C@@H](Nc3ccc(C(=O)O)cc3)[C@H]3COC(=O)[C@H]23)OCO4)cc(OC)c1O` [listing 3 of 3 here], the Complex formation in the assay on Nucleic Acid was > 6.9% and 1.9%. The ID50 in assay [5] is over 100000 nM.
